Calls of active or inactive are those of the source. The rule behind the calls is not given here.
Legend:
RBL-2H3 [1] = test: Antiallergic activity in mIgE-DNP and DNP-BSA-stimulated rat RBL2H3 cells assessed as inhibition of beta-hexosaminidase release at 200 uM pretreated before mIgE-DNP challenge; format: functional, cell-based; settings: TDE = time-dependent effect
Procedure, shortened: (§1)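 RBL-2H3 cells (DMEM, 10% FBS) seeded at 1 × 10^5/well and left 4-6 h at 37 °C to adhere. Compound was added at final concentrations for various pretreatment times, then mIgE-DNP was added for 16 h. Cells were washed in Tyrode's buffer (pH 7.4, 1 mg/mL BSA) and challenged with DNP-BSA 1 µg/mL for 1 h at 37 °C. Supernatant was incubated with p-NAG in citrate pH 4.5 for 1 h at 37 °C and read at A405. Inhibition was calculated against Triton X-100 total-release and spontaneous-release controls.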

[2] = Cytotoxicity against rat RBL2H3 cells at 200 uM after 12 hrs by MTT assay; format: cell-based; settings: rbl-2h3, 12 h
Procedure, shortened: (§2)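 MTT viability assay in RBL-2H3 cells grown to 70-80% confluence and then exposed to compound; untreated and ≤0.5% DMSO cultures served as controls. MTT stock 5 mg/mL was diluted 1:10 into medium 3 h before the end of exposure, then incubated 2 h at 37 °C. Formazan was dissolved in DMSO and read at 600 nm. Viability is given as % of control OD, ≥3 repeats, and IC50 was derived from this.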

[3] = Cytotoxicity against rat RBL2H3 cells after 12 hrs by MTT assay; format: cell-based; settings: RBL-2H3, 12 h; procedure, shortened: as §2
RBL-2H3 [4] = test: Antiallergic activity in mIgE-DNP and DNP-BSA-stimulated rat RBL2H3 cells assessed as inhibition of beta-hexosaminidase release pretreated before mIgE-DNP challenge measured after 12 to 48 hrs; format: functional, cell-based; procedure, shortened: as §1
RBL-2H3 [5] = test: Antiallergic activity in mIgE-DNP and DNP-BSA-stimulated rat RBL2H3 cells assessed as inhibition of beta-hexosaminidase release at 100 uM pretreated before mIgE-DNP challenge measured after 24 hrs relative to control; format: functional; procedure, shortened: as §1
RBL-2H3 [6] = test: Antiallergic activity in mIgE-DNP and DNP-BSA-stimulated rat RBL2H3 cells assessed as inhibition of beta-hexosaminidase release at 1 uM pretreated before mIgE-DNP challenge measured after 12 hrs relative to control; format: functional; procedure, shortened: as §1
RBL-2H3 [7] = test: Antiallergic activity in mIgE-DNP and DNP-BSA-stimulated rat RBL2H3 cells assessed as inhibition of beta-hexosaminidase release at 200 uM pretreated before mIgE-DNP challenge measured after 48 hrs relative to control; format: functional; procedure, shortened: as §1
RBL-2H3 [8] = test: Antiallergic activity in mIgE-DNP and DNP-BSA-stimulated rat RBL2H3 cells assessed as inhibition of beta-hexosaminidase release at 100 uM pretreated before mIgE-DNP challenge measured after 48 hrs relative to control; format: functional; procedure, shortened: as §1
RBL-2H3 [9] = test: Antiallergic activity in mIgE-DNP and DNP-BSA-stimulated rat RBL2H3 cells assessed as inhibition of beta-hexosaminidase release at 200 uM pretreated before mIgE-DNP challenge measured after 12 hrs; format: functional, cell-based; procedure, shortened: as §1
RBL-2H3 [10] = test: Antiallergic activity in mIgE-DNP and DNP-BSA-stimulated rat RBL2H3 cells assessed as inhibition of beta-hexosaminidase release at 1 uM pretreated before mIgE-DNP challenge measured after 48 hrs relative to control; format: functional; procedure, shortened: as §1
RBL-2H3 [11] = test: Antiallergic activity in mIgE-DNP and DNP-BSA-stimulated rat RBL2H3 cells assessed as inhibition of beta-hexosaminidase release at 200 uM pretreated before mIgE-DNP challenge measured after 24 hrs relative to control; format: functional; procedure, shortened: as §1
RBL-2H3 [12] = test: Antiallergic activity in mIgE-DNP and DNP-BSA-stimulated rat RBL2H3 cells assessed as inhibition of beta-hexosaminidase release at 100 uM pretreated before mIgE-DNP challenge measured after 12 hrs; format: functional, cell-based; procedure, shortened: as §1
[13] = Cytotoxicity against rat RBL2H3 cells at 120 uM after 12 hrs by MTT assay; format: cell-based; settings: rbl-2h3, 12 h; procedure, shortened: as §2
RBL-2H3 [14] = test: Antiallergic activity in mIgE-DNP and DNP-BSA-stimulated rat RBL2H3 cells assessed as inhibition of beta-hexosaminidase release at 1 uM pretreated before mIgE-DNP challenge measured after 24 hrs relative to control; format: functional; procedure, shortened: as §1

For COc1cc(CCC(=O)CC(O)CCc2ccc(O)c(OC)c2)ccc1O (stereo not drawn) [HEXAHYDROCURCUMIN], the inhibition (RBL-2H3 [1]) was “tde”, the Activity [2] was “Toxic” and the IC50 [3] was 152 µM. For the same compound, the inhibition (RBL-2H3 [4]) was “Dose-dependent effect”.
For CCCCCCCCC[C@H](O)CC(=O)CCc1ccc(O)c(OC)c1, the inhibition (RBL-2H3 [5]) was “Active”, the inhibition at 1 µM (RBL-2H3 [6]) was 60% and the inhibition (RBL-2H3 [7]) was “Active”. For the same compound, the inhibition (RBL-2H3 [8]) was “Active”, the inhibition (RBL-2H3 [9]) was “Active” and the inhibition at 1 µM (RBL-2H3 [10]) was 60%. The inhibition (RBL-2H3 [11]) was “Active”, the inhibition (RBL-2H3 [12]) was “Active” and the Activity [13] was “Toxic”. The inhibition at 1 µM (RBL-2H3 [14]) was 60% and the IC50 [3] was 112 µM.
For CCCCC[C@H](O)CC(=O)CCc1ccc(O)c(OC)c1 [GINGEROL], the inhibition (RBL-2H3 [5]) was “Active”, the inhibition at 1 µM (RBL-2H3 [6]) was 60% and the inhibition (RBL-2H3 [7]) was “Active”. For the same compound, the inhibition (RBL-2H3 [8]) was “Active”, the inhibition (RBL-2H3 [9]) was “Active” and the inhibition at 1 µM (RBL-2H3 [10]) was 60%. For the same compound, the inhibition (RBL-2H3 [11]) was “Active”, the inhibition (RBL-2H3 [12]) was “Active” and the inhibition at 1 µM (RBL-2H3 [14]) was 60%. The Activity [2] was “Toxic” and the IC50 [3] was 185 µM.
For CCCCC/C=C/C(=O)CCc1ccc(O)c(OC)c1 [SHOGAOL], the Activity [13] was “Toxic” and the IC50 [3] was 90.4 µM.
For CCCCCC(=O)/C=C(O)/C=C/c1ccc(O)c(OC)c1, the inhibition (RBL-2H3 [5]) was “Active”, the inhibition at 1 µM (RBL-2H3 [6]) was 60% and the inhibition (RBL-2H3 [7]) was “Active”. For the same compound, the inhibition (RBL-2H3 [8]) was “Active”, the inhibition (RBL-2H3 [9]) was “Active” and the inhibition at 1 µM (RBL-2H3 [10]) was 60%. The inhibition (RBL-2H3 [11]) was “Active”, the inhibition (RBL-2H3 [12]) was “Active” and the inhibition at 1 µM (RBL-2H3 [14]) was 60%. The IC50 [3] was 38.5 µM.

— ChEMBL document CHEMBL1151979, “Antiallergic potential on RBL-2H3 cells of some phenolic constituents of Zingiber officinale (ginger)” (J Nat Prod, 2009)
